The source of these data is ChEMBL document CHEMBL4041502, “Zoanthamine-Type Alkaloids from the Zoanthid Zoanthus kuroshio Collected in Taiwan and Their Effects on Inflammation” (2016).

The inhibition is the drop in the measured response relative to a control, in per cent.

In test [1] the test system is Neutrophil. Kind of test: Anti-inflammatory activity in human neutrophils assessed as inhibition of fMLP/CB-induced superoxide anion production by measuring reduction of ferricytochrome c at 10 uM pretreated for 5 mins followed by fMLP/CB addition measured after 10 mins by spectrophotometric method relative to control. The format is functional. In short, it runs like this: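 Donor neutrophils (healthy, 20−35 y) held 2 min at 37 °C in 0.5 mg/mL ferricytochrome c with 1 mM Ca2+, then 5 min with compound, then fMLP 100 nM/cytochalasin B 1 μg/mL for 10 min. Continuous 550 nm read with stirring. SOD-inhibitable (100 U/mL) difference converted using ε = 21.1/mM/10 mm. Inhibition % at 10 μM, mean ± SEM (n = 3, 4).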

For test [2], the system named is Neutrophil. Kind of test: Anti-inflammatory activity in human neutrophils assessed as inhibition of fMLP/CB-induced elastase release at 10 uM using MeO-Suc-Ala-Ala-Pro-Val-p-nitroanilide as a substrate pretreated for 5 mins followed by fMLP/CB addition relative to control. The format is functional. In short, it runs like this:
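Neutrophils from healthy donors aged 20−35 (venipuncture), equilibrated at 37 °C for 2 min with 100 μM MeO-Suc-Ala-Ala-Pro-Val-p-nitroanilide, then exposed to compound 5 min. Stimulus: 100 nM fMLP plus 0.5 μg/mL cytochalasin B. Elastase release followed continuously at 405 nm. Percent inhibition at 10 μM versus control, mean ± SEM (n = 3, 4).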

Structures are written as SMILES.

`CC1=CC(=O)[C@H]2[C@@H](C1)[C@]13CO[C@@]4([C@H]1O)N1C[C@H]5C[C@H](C)C[C@]1(CC[C@@]4(C)[C@]1(COC(=O)C1)[C@H]3C(=O)[C@@H]2C)O5`: the results for the inhibition at 10 µM in the test with Neutrophil [1] and in the test with Neutrophil [2] were 15% and 13%, respectively.

For `CO[C@@H]1[C@@H](C)C[C@@H]2CN3[C@@]1(CC[C@@]1(C)[C@]4(COC(=O)C4)[C@H]4C(=O)[C@H](C)[C@@H]5C(=O)C=C(C)C[C@H]5[C@@]45CO[C@@]31C5=O)O2`, the inhibition at 10 µM in the test on Neutrophil [1] amounted to 20%; with Neutrophil [2], 33%.

As to `CC1=CC(=O)[C@@H]2[C@@H](C1)[C@]1(C)C=C3N4C[C@H]5C[C@H](C)C[C@]4(CC[C@@]3(C)[C@]3(COC(=O)C3)[C@H]1C(=O)[C@@H]2C)O5`, the inhibition at 10 µM in the test on Neutrophil [1] is 18%; with Neutrophil [2] it was 30%.

Consider `CC1=CC(=O)[C@@H]2[C@@H](C1)[C@]13CO[C@@]4([C@H]1O)N1C[C@H]5C[C@H](C)C[C@@]1(O5)[C@@H](O)C[C@@]4(C)[C@]1(COC(=O)C1)[C@H]3C(=O)[C@@H]2C`, for which the results for the inhibition at 10 µM with Neutrophil [1] and with Neutrophil [2] were 11% and 27%, respectively.

Take `CC1=CC(=O)[C@H]2[C@@H](C1)[C@]13CO[C@@]4(C1=O)N1C[C@H]5C[C@H](C)C[C@]1(CC[C@@]4(C)[C@]1(COC(=O)C1)[C@H]3C(=O)[C@@H]2C)O5`: the inhibition at 10 µM in the test on Neutrophil [1] amounted to 14%; in the test with Neutrophil [2], 23%.

In the case of `CC1=CC(=O)[C@@H]2[C@@H](C1)C13C=C4N5C[C@H]6C[C@H](C)[C@@H](I)[C@]5(CC[C@@]4(C)[C@]4(COC(=O)C4)[C@H]1[C@@](O)(OC3)[C@@H]2C)O6`, the inhibition at 10 µM with Neutrophil [1] was 24%; in the test with Neutrophil [2], 43%.

As to `CC1=CC(=O)[C@@H]2[C@@H](C1)[C@]13CO[C@@]4([C@H]1O)N1C[C@H]5C[C@H](C)C[C@]1(CC[C@@]4(C)[C@]1(COC(=O)C1)[C@H]3C(=O)[C@@H]2C)O5`, the values for the inhibition at 10 µM in the test with Neutrophil [1] and in the test with Neutrophil [2] were 9% and 6%, respectively.

With `CC1=CC(=O)[C@@H]2[C@@H](C1)[C@]13CO[C@@]4(C1=O)N1C[C@H]5C[C@H](C)C[C@@]1(O5)[C@@H](O)C[C@@]4(C)[C@]1(COC(=O)C1)[C@H]3C(=O)[C@@H]2C`, the inhibition at 10 µM was determined as 13% with Neutrophil [1] and 15% in the test with Neutrophil [2].

For the compound `CC1=CC(=O)[C@@H]2[C@@H](C1)[C@]13CO[C@@]4([C@H]1Cl)N1C[C@H]5C[C@H](C)C[C@]1(CC[C@@]4(C)[C@]1(COC(=O)C1)[C@H]3C(=O)[C@@H]2C)O5`, the inhibition at 10 µM in the test with Neutrophil [1] came to 23%; with Neutrophil [2], 25%.

Regarding `CC1=CC(=O)[C@@H]2[C@@H](C1)C13C=C4N5C[C@H]6C[C@H](C)C[C@]5(CC[C@@]4(C)[C@]4(COC(=O)C4)[C@H]1[C@@](O)(OC3)[C@@H]2C)O6`, the inhibition at 10 µM with Neutrophil [1] and with Neutrophil [2] was 17% in each case.

`CC1=CC(=O)[C@@H]2[C@@H](C1)[C@]13CO[C@@]4(C1=O)N1C[C@H]5C[C@H](C)C[C@]1(CC[C@@]4(C)[C@]1(COC(=O)C1)[C@H]3C(=O)[C@@H]2C)O5`: the figures for the inhibition at 10 µM in the test on Neutrophil [1] and in the test on Neutrophil [2] were 7% and 27%, respectively.

For the compound `O=c1cc(N2CCOCC2)oc2c(-c3ccccc3)cccc12` [LY-294002], the results for the inhibition at 10 µM in the test on Neutrophil [1] and with Neutrophil [2] were 99% and 73%, respectively.

As for `CC1=CC(=O)[C@@H]2[C@@H](C1)C13C=C4N5C[C@@H]6O[C@@]5(CC[C@@]4(C)[C@]4(COC(=O)C4)[C@H]1[C@@](O)(OC3)[C@@H]2C)C[C@@H](C)[C@@H]6O`, the inhibition at 10 µM was 14% in the test on Neutrophil [1] and 25% with Neutrophil [2].
